A selection: hits, their analogues and other compounds. The true share with any hit is near 2.5%.
SENP6 block: inhibitors of human SENP6 protease; Q9GZR1; Recombinant SENP6 catalytic domain, aminoluciferin luminescence; inhibition, % at 10 µM; 330,000 tested, 1.8% active;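 active means inhibition above about 50% at the single tested dose, limit read from the data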;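 further: plate controls were DMSO wells with enzyme for no effect and DMSO wells lacking enzyme for full effect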
SENP8 block-1: inhibitors of human SENP8 protease. Q96LD8. recombinant SENP8, Nedd8 substrate fluorescence. inhibition, % at 20 µM. 360,000 tested, 0.64% active. AID 602440; in the data active means inhibition mostly above about 40%, no sharp cut-off; inactive means mostly below about 27%
Target sequence (Q96LD8 whole entry, looked up): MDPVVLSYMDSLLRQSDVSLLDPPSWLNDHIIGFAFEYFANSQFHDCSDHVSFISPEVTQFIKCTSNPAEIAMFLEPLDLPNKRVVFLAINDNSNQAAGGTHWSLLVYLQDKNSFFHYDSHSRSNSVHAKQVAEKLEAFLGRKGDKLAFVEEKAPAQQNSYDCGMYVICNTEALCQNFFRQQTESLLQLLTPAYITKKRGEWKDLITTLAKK
SENP1 inh: SENP1 (human) catalytic domain inhibition. Q9P0U3. recombinant SENP1 catalytic domain, CyPet-SUMO1-YPet FRET cleavage. inhibition, % at 10 µM. 360,000 tested, 0.21% active. AID 624204;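 active means inhibition at least 30% at 10 µM, raw YFP signal under a set limit, fluorescence ratio 0.5 to 1.5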;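 further: 0% = enzyme with DMSO and 100% = no enzyme wells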
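Material: hSENP1 catalytic domain, recombinant; medium: Tris pH 8 with BME, BSA, NP40 and catalase; compound: single concentration of 10 µM compound, 0.5% DMSO final; technique: FRET read of cyan and yellow fluorescence; timing: 50 min enzyme reaction, room temperature, light-protected; reagent: SFCypet-SUMO1-SFYpet substrate at 25 nM; control set: no-enzyme low, enzyme-DMSO high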
SENP8 block-2: blocks the human protease SENP8. 330,000 tested, 1.2% active. purified SENP8, Z-RLRGG-aminoluciferin cleavage, luminescence. Q96LD8. inhibition, % at 10 µM. AID 2540; in the data active means inhibition above about 50%
SENP7 inh: inhibitors of human SENP7 protease; recombinant SENP7, Z-RLRGG-aminoluciferin luminescence, 40 min; 330,000 tested, 1.5% active; inhibition, % at 5 µM; Q9BQF6;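 active means inhibition above about 50% at the single test dose, limit read from the data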;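 further: plate controls were DMSO with enzyme for no effect and no enzyme buffer wells for full effect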
SENP8 confirm: confirmation of human SENP8 protease inhibitors. 6,200 tested, 40% active. shares compounds with SENP7 inh. inhibition, % at 12.5 µM. AID 488912. Recombinant SENP8, Z-RLRGG-aminoluciferin luminescence, 60 min;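 active means mean inhibition across replicates above about 50%, limit read from the data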
SENP6 conf: confirmation of human SENP6 protease inhibitors. shares compounds with SENP7 inh. 6,200 tested, 58% active. inhibition, % at 12.5 µM. recombinant SENP6, Z-RLRGG-aminoluciferin luminescence
SENP7 confirm: confirmation of human SENP7 protease inhibitors | shares compounds with SENP7 inh | 6,200 tested, 69% active | recombinant SENP7, Z-RLRGG-aminoluciferin luminescence, 40 min | inhibition, % at 12.5 µM
Casp3 select: caspase-3 inhibition (SENP selectivity assay). shares compounds with SENP7 inh. purified caspase-3, Z-DEVD-aminoluciferin luminescence, 60 min. inhibition, % at 12.5 µM. 6,200 tested, 60% active;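 active means mean inhibition above about 50%, limit read from the data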;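 further: plate controls were enzyme with DMSO for no effect and wells without caspase-3 for full effect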
Target sequence (P42574 28-227 limits assumed): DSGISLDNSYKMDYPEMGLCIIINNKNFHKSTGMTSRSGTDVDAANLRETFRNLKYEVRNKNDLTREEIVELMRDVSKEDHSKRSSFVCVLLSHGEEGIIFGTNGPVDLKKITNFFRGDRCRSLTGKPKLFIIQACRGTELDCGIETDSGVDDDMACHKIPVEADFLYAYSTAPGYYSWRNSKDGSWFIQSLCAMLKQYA
SENP luc ctr: interferes with luciferase luminescence in SENP counter-screen; shares compounds with SENP7 inh; Pre-incubated SENP8/Z-RLRGG-aminoluciferin, luciferase luminescence interference; inhibition, % at 12.5 µM; 6,200 tested, 39% active; AID 488919;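 active means mean inhibition above about 50% when retested at one dose, limit read from the data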;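 further: plate controls were DMSO wells with completed reaction for no effect and substrate without enzyme for full effect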
The depositor's hits bear a star; i = inactive; . = no result given.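 How the source made its calls, unless noted: active means mean inhibition above about 50% in the one-dose retest (limit read from the data); inactive means the rest.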

SMILES	SENP6 block	SENP8 block-1	SENP1 inh	SENP8 block-2	SENP7 inh	SENP8 confirm	SENP6 conf	SENP7 confirm	Casp3 select	SENP luc ctr
CCN(CC)S(=O)(=O)c1cccc(NC(=O)C(=O)c2c(-c3ccccc3)cc3ccccn23)c1	-11	34	-33	5	0	.	.	.	.	.
Nn1c(SCc2ccccc2)nc2c(cnn2-c2ccccc2)c1=O	62*	9	1	22	43	23	14	64*	32	17
CCc1nc2ccccc2n1Cc1ccc(OC)c(OC)c1	-31	20	1	-8	-7	.	.	.	.	.
Cc1ccc(SCc2nc3ccccc3[nH]2)cc1	57*	-67	-4	21	49	51*	47	76*	64*	56*
CCO[C@H]1C[C@@H](c2ccc(CC)cc2)N(S(=O)(=O)c2ccc(C)cc2)C2CC(c3ccc(CC)cc3)N(S(=O)(=O)c3ccc(C)cc3)CC21 (stereo not given in full)	.	16	0	.	.	.	.	.	.	.
Cc1oc2ccc(OCc3ccc(Cl)cc3)cc2c1C(=O)O	78*	13	3	59*	-1	79*	80*	93*	66*	60*
Cc1cccc(NC(=O)c2ccc(F)c(S(=O)(=O)NCc3ccco3)c2)c1	52*	-4	-1	38	36	39	33	63*	44	51*
Cc1ccc(C(=O)OCC(=O)NCc2cccc(Cl)c2)cc1S(=O)(=O)N1CCCCC1	-3	17	0	10	-4	.	.	.	.	.
Cc1ccc(C(=O)N(C)c2nnc(-c3ccncc3)s2)cc1	-24	-6	2	-4	-1	.	.	.	.	.
CC(C)Cc1csc(NC(=O)c2ccc(Cl)cc2)c1C(=O)O	94*	-64	3	91*	22	95*	97*	99*	87*	76*
O=c1cc(-c2ccccc2)[nH]c2ccccc12	0	-17	0	-9	-3	.	.	.	.	.
CN=C1S/C(=C\c2cc(C)n(-c3ccccc3F)c2C)C(=O)N1C	42	-14	-5	63*	66*	86*	88*	96*	70*	74*
CC(=O)N(C1=C(Cl)C(=O)c2ccccc2C1=O)C1CCCCC1	51*	-113	-13	45	21	.	.	.	.	.
O=C(CCCc1ccccc1)c1ccccc1	80*	11	1	59*	60*	-6	46	86*	40	11
Cc1c(Cl)sn(-c2ccc(Cl)cc2)c1=O	-5	-6	0	0	1	.	.	.	.	.
O=C(O)c1cccc(NC2=C(N3CCOCC3)C(=O)c3ccccc3C2=O)c1	75*	59*	-49	57*	42	69*	81*	60*	64*	5
Cc1ccc(N2CCC3CC2c2cc(-c4ccc(C(F)(F)F)cc4)ccc23)cc1 (stereo not given)	.	9	-2	.	.	.	.	.	.	.
Cc1cc(C(=O)N/N=C/c2ccc3c(c2)OCO3)c(C)o1	74*	-15	2	70*	77*	86*	84*	97*	93*	58*
CC(=O)Nc1cccc(OCC(=O)Nc2sccc2C(N)=O)c1	68*	4	-6	48	67*	40	48	86*	73*	28
CC(=O)c1cccc(NC(=O)COC(=O)c2cccs2)c1	8	7	0	3	5	.	.	.	.	.
COCCN1Cc2c(sc(C)c2C)N(C(=O)c2ccccc2)C1	51*	-246	-48	29	5	4	1	32	30	49
Cc1ccc2c(c1)COc1c3ccc(C(=O)O)cc3nn1-2	95*	-68	1	95*	100*	96*	96*	101*	97*	95*

Compound activity from PubChem.
